Consider four molecules from publication PMC8645912 (ESMO Open, 2021).

Data set [1] deals with metastatic renal cell carcinoma. The settings on record: mRCC; cited from earlier work.
A short description of data set [2]: Adverse events in the study cohort. The data set is classed as in vivo, human. The essentials:
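Clinical examination and blood tests every 4-6 weeks. Adverse events graded by CTCAE v5.0. Relevant toxicity defined as grade 3-4, or grade 2 requiring dose reduction or discontinuation. Each patient counted once for toxicity.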

A short description of data set [3]: PK/PD relation for efficacy: cabozantinib PK at progressive disease. The data set is classed as in vivo, human. Particulars: human, plasma, oral.
Data set [4] concerns metastatic renal cell carcinoma. The description is as above. The class given is in vivo, human.
For data set [5] the following is noted: cited from earlier work.
Data set [6] deals with metastatic renal cell carcinoma. Particulars: CheckMate 9ER PK/PD study, Cavg up to day 1 of cycle 7; cited from earlier work.
The test system is the same in data set [7]. The settings on record: CABOSUN trial, cited from earlier work.
Data set [8] is described as follows: Cabozantinib plasma PK monitoring. The class given is in vivo, human.
The conditions of data set [9]: cited from earlier work. The source holds these as a separate data set.
The subject of data set [10] is metastatic renal cell carcinoma. Particulars: METEOR trial; cited from earlier work.
The conditions of data set [11]: cited from earlier work. This is another data set of the same source.
The format of data set [12] is in vivo, human. The settings on record: for AUC: human, plasma, oral.
[13] abbreviates: most frequent G3 toxicities, of the 30 patients.
[14] abbreviates: of the 30 patients with relevant toxicity.
Setting [15] is: SD/PR patients (disease control).
Setting [16] is: patients with progressive disease (PD).
Where [17] appears, read: patients with relevant toxicity.
Setting [18] is: patients without relevant toxicity.

Several values for one entry are separate records, joined by “and”; a condition that tells them apart may be missing. Equal entries are not always repeated. Where two headings read alike, the source gives them in different places.

For the molecule `CNC(=O)c1ccccc1Sc1ccc2c(/C=C/c3ccccn3)n[nH]c2c1` [Axitinib], in [1], the “AUC at 4 weeks from treatment start associated with better OS and PFS” value was > 300 ng·h/mL and 154 to 620 ng·h/mL; the “Css,trough associated with longer OS” value was “• >5 ng/ml associated with longer OS”; the “Css,trough associated with ≥G2 asthenia” value is greater than 7.1 ng/mL.

`Cc1ccc(Nc2nccc(N(C)c3ccc4c(C)n(C)nc4c3)n2)cc1S(N)(=O)=O` [Pazopanib]: in data set [1], the “Css,trough associated with PD” value is less than 15 µg/mL; the “Css,trough associated with PR/SD” value was no less than 15 µg/mL; the “Css,trough associated with longer PFS and greater tumor shrinkage” value is no less than 20.5 µg/mL.

As to `CCN(CC)CCNC(=O)c1c(C)[nH]c(/C=C2\C(=O)Nc3ccc(F)cc32)c1C` [Sunitinib], in data set [1], the AUCss and efficacy result is on record as “• Lower in PD patients compared with AUCss at treatment start”; the “AUCss associated with higher grade 3-4 toxicity” value is listed as “• >2150 ng/ml/h higher grade 3-4 toxicity”; the “Css,trough associated with longer PFS and TTF” value is less than 100 ng/mL; the “Css,trough associated with worse outcomes” value is greater than 100 ng/mL.

`COc1cc2nccc(Oc3ccc(NC(=O)C4(C(=O)Nc5ccc(F)cc5)CC4)cc3)c2cc1OC` [cabozantinib] yielded a G3 cutaneous rash in data set [2] (setting [13]) of 16.7%. In addition, the “G3 hand-foot syndrome (HFS)” value in [2] (setting [13]) was determined as 26.7%. Besides, the G3 hypertension in data set [2] (setting [13]) is recorded as 50%. This molecule showed a G3 vomiting in data set [2] (setting [13]) of 10%. Moreover, the “Number of patients who experienced a relevant toxicity” value in data set [2] (of 76 patients, at data cut-off) worked out at 30 patients. Also, the “Patients with G2 event requiring a dose reduction (DR)” value in [2] (setting [14]) was found to be 20%. In addition, in data set [2] (setting [14]), the “Patients with G2 event requiring a drug discontinuation (DD)” value stood at 26.7%. Moreover, in data set [2] (setting [14]), the “Patients with at least one G2 event requiring a DD or a DR” value worked out at 46.7%. Also, in data set [2] (setting [14]), the “Patients with at least one G3 toxicity” value is recorded as 53.3%. Moreover, the G4 toxicity entry in [2] (study cohort) is reported as “No patient”. Besides, the AUC in data set [3] (Mean AUC (SD), SD/PR patients (disease control)) was 24600 ng·h/mL; in data set [3] (Mean AUC (SD), patients with progressive disease (PD)) it was 17700 ng·h/mL; in data set [3] (Median AUC (IQR), SD/PR patients (disease control)) it was 20000 ng·h/mL; in data set [3] (Median AUC (IQR), patients with progressive disease (PD)) it was 16000 ng·h/mL; in data set [8] (human, plasma, oral, Mean AUC (SD), whole population, from population PK model), 20900 ng·h/mL; in data set [12] (Mean AUC (SD), patients with relevant toxicity), 28600 ng·h/mL. Besides, the AUC was 19800 ng·h/mL in [12] (Mean AUC (SD), patients without relevant toxicity); 21000 ng·h/mL in data set [12] (Median AUC (IQR), patients with relevant toxicity); 16000 ng·h/mL in data set [12] (Median AUC (IQR), patients without relevant toxicity). Also, the “Number of PR observed” value in [4] (RECIST 1.1) turned out to be 7 patients. The “Ctrough threshold to detect disease progression (drug efficacy threshold)” value in data set [4] (ROC curve) was 536.8 ng/mL. Moreover, the “Mean Cl/F (SD)” value stood at 2.01 L/h in [4] (setting [15]); 2.86 L/h in [4] (setting [16]); 2.5 L/h in [8] (whole population, from population PK model). Besides, the “Mean Ctrough (SD)” value in [4] (setting [15]) was 788.5 ng/mL; in data set [4] (setting [16]), 465.6 ng/mL; in data set [8] (whole population, Ctrough estimated from Cmeas by formula), 597.7 ng/ml and 597.7 (363.9) ng/ml; in data set [12] (patients with relevant toxicity (G3-4, or G2 requiring DR or DD)), 950.2 ng/mL; in data set [12] (setting [18]) it was 574.1 ng/mL. Also, the “Median Cl/F (IQR)” value in [4] (setting [15]) came to 2.9 L/h; in data set [4] (setting [16]), 2 L/h. Also, the “Proposed target Ctrough for efficacy in TDM” value in data set [4] (mRCC, real-life TDM) was greater than 530 ng/mL. Also, the “Number of patients with progressive disease” value in [4] (of 76 patients, RECIST 1.1, at data cut-off) is 35 patients and 34 patients. Also, the “Patients with PR observed” value in [4] (of patients, RECIST 1.1) was 9.2%. For the same molecule, the “Median Ctrough (IQR)” value in data set [4] (setting [16]) is 406 ng/mL; in [8] (whole population), 500.2 (365.5-742.5) ng/ml; in [12] (setting [17]), 693 ng/mL; in data set [12] (setting [18]), 521 ng/mL. Also, the “Individual predicted average cabozantinib concentration at steady state” value in [5] (20 mg daily) is 375 ng/mL; in data set [5] (40 mg daily), 750 ng/mL; in [5] (60 mg daily) it was 1125 ng/mL. Moreover, the “Cl/F, patients with a lower Cl/F” value in data set [5] (after oral administration) was 1.3 L/h. Besides, the “Cl/F, patients with a standard Cl/F” value in [5] (after oral administration) was 2.3 L/h. The “Effect of average cabozantinib concentration (Cavg) on PFS” value in data set [6] is “no effect”. Moreover, in data set [7] (first-line mRCC), the “PFS and ORR versus first-line standard sunitinib” value is reported as “superior to first-line standard sunitinib”. For the same molecule, the “Dose reduction (DR) rate” value in data set [7] was 46%; in [10], 60%. Besides, the “Drug discontinuation (DD) rate” value is on record as 16% in data set [7] and 9% in data set [10]. Besides, the “Grade 3-4 adverse event rate” value is 67% in [7] and 74% in [10]. Moreover, the “Mean Ctrough at 40 mg daily (SD)” value in [8] (40 mg daily) is 565 (283) ng/ml. For the same molecule, the “Median Ctrough at 40 mg daily (IQR)” value in [8] (40 mg daily) is recorded as 477 (366-649) ng/ml. For the same molecule, in [8] (60 mg daily), the “Mean Ctrough at 60 mg daily (SD)” value was 667 (375) ng/ml. In data set [8] (60 mg daily), the “Median Ctrough at 60 mg daily (IQR)” value is 564 (402-777) ng/ml. In addition, the “Median measured cabozantinib plasma concentration” value in [8] (median daily dose 40 mg, median time 38 weeks) was determined as 500 ng/mL. The “Mean Cmeas (measured blood concentration)” value in data set [8] (whole population, 76 mRCC patients, steady state, at least 8 h from last dose) was 598.3 ng/mL. Besides, the “Biopharmaceutics Classification System class” value in [9] was “Class II”. Also, in data set [9], the “Cellular permeability in vivo” value is given as “high”. In addition, the “PFS, ORR and OS versus everolimus” value in data set [10] is “superiority over everolimus”. In addition, in data set [11], the “Effect of PPI administration on cabozantinib efficacy and clinical PK” value was “no relevant effect”. Besides, the “Ctrough threshold to detect relevant toxicity” value in data set [12] (ROC curve) was 617.7 ng/mL. For the same molecule, the Cmeas in data set [12] (setting [17]) is 732 ng/mL; in data set [12] (setting [18]), 531 ng/mL.
